Values after ≈ are worked out from the molar mass of the structure shown. Active and inactive are the calls of the source. The rule behind the calls is not given here.
Legend:
[1] = Selectivity index, ratio of IC50 for cytotoxicity against human HEK-293T cells to MIC of antimicrobial activity against methicillin-resistant Staphylococcus aureus ATCC 700699; format: toxicity, cell-based; details: read-out: Selectivity Index
Method in brief: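 Ratio of HEK293 IC50 to MIC. HEK293 cells (4000/well, EMEM with 10% FBS, 37 °C, 5% CO2) treated 24 h with a concentration range in DMSO. Resazurin added for 4 h, fluorescence read at ex 560/em 590 nm. IC50 fitted.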

Enterococcus faecalis [2] = experiment: Antimicrobial activity against vancomycin-susceptible Enterococcus faecalis ATCC 29212 assessed as bacterial growth inhibitions by CLSI protocol based microdilution method
Staphylococcus aureus [3] = experiment: Antimicrobial activity against methicillin-resistant Staphylococcus aureus ATCC 700699 assessed as bacterial growth inhibitions by CLSI protocol based microdilution method; format: functional
Staphylococcus aureus [4] = experiment: Antibacterial activity against methicillin resistant Staphylococcus aureus ATCC 700699 persisters assessed as reduction in viability at 8 times MIC measured within 4 hrs by colony counting method; format: functional; details: time hrs <=4
Method in brief: (§1)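 Stationary-phase S. aureus from overnight CAMHB culture (35 °C, 200 rpm), washed thrice in PBS, diluted to ~5 × 10^8 CFU/ml. Incubated with antibiotic at 35 °C, 200 rpm. Aliquots taken at set times, washed, serially diluted in PBS, drop-plated (6 × 6) on TSA with 5% sheep blood. Colonies counted after 18–20 h at 35 °C. Triplicates.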

Enterococcus faecalis [5] = experiment: Antibiofilm activity against Enterococcus faecalis ATCC 29212 assessed as inhibition of biofilm formation at 0.5 times MIC after 24 hrs by crystal violet staining based assay relative to control; format: functional
Method in brief: (§2)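 Overnight culture brought to 0.5 McFarland in PBS, diluted 1:100 in CAMHB with 1% glucose. Inhibition: cells plus compound (in DMSO) at 2x, 1x, 0.5xMIC, 24 h at 35 °C, triplicate. Destruction: 24 h biofilm grown without drug, washed, fresh medium with compound, further 24 h. Then washed, dried, 0.1% crystal violet, solubilized in 33% acetic acid, OD 620 nm. Controls are DMSO-only and broth-only wells.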

Staphylococcus aureus [6] = experiment: Antibacterial activity against methicillin resistant Staphylococcus aureus ATCC 700699 persisters assessed as reduction in viability at 16 times MIC by colony counting method; format: functional, organism-based; method in brief: as §1
Staphylococcus aureus [7] = experiment: Antibiofilm activity against Staphylococcus aureus ATCC 25923 assessed as inhibition of biofilm formation at 2 times MIC after 24 hrs by crystal violet staining based assay relative to control; format: functional; design: scale not given: the % may be the effect or the level left; method in brief: as §2
Staphylococcus aureus [8] = experiment: Antimicrobial activity against methicillin-resistant Staphylococcus aureus ATCC 33592 assessed as bacterial growth inhibitions by CLSI protocol based microdilution method; format: functional
Staphylococcus aureus [9] = experiment: Antibacterial activity against methicillin resistant Staphylococcus aureus ATCC 700699 persisters assessed as reduction in viability at 2 times MIC measured within 4 hrs by colony counting method; format: functional; details: time hrs <=4; method in brief: as §1
Staphylococcus aureus [10] = experiment: Antibacterial activity against methicillin resistant Staphylococcus aureus ATCC 700699 persisters assessed as reduction in viability at 4 times MIC measured within 4 hrs by colony counting method; format: functional; details: time hrs <=4; method in brief: as §1
[11] = system: Staphylococcus epidermidis; experiment: Antimicrobial activity against methicillin-resistant Staphylococcus epidermidis ATCC 700296 assessed as bacterial growth inhibitions by CLSI protocol based microdilution method; format: functional
Staphylococcus aureus [12] = experiment: Bactericidal activity against Staphylococcus aureus ATCC 700699 assessed as reduction bacterial growth at 4X MIC measured after 6 hrs by time-kill kinetic assay; format: functional, organism-based
Method in brief: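 Log-phase culture diluted to ~5 × 10^6 CFU/ml in warm CAMHB, exposed at 4xMIC, 35 °C. 20 µl samples every 2 h, 10-fold dilutions to 10^-5, 6 × 6 drop plating. CFU/ml counted after 18–24 h at 35 °C; triplicate.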

Staphylococcus aureus [13] = experiment: Antibiofilm activity against Staphylococcus aureus ATCC 25923 assessed as destruction of biofilm formation at 2 times MIC after 24 hrs by crystal violet staining based assay relative to control; format: functional; method in brief: as §2
Staphylococcus aureus [14] = experiment: Antibacterial activity against vancomycin-intermediate susceptible Staphylococcus aureus ATCC 25923 assessed as bacterial growth inhibition by measuring fold increase in MIC between 14 passages by broth dilution method; format: functional
Staphylococcus aureus [15] = experiment: Antibacterial activity against vancomycin-intermediate susceptible Staphylococcus aureus ATCC 25923 assessed as bacterial growth inhibition by measuring fold increase in MIC between 8 passages by broth dilution method; format: functional
Enterococcus faecalis [16] = experiment: Antibacterial activity against vancomycin-intermediate Enterococcus faecalis ATCC 29212 assessed as bacterial growth inhibition by measuring fold increase in MIC after14 passages by broth dilution method; format: functional, organism-based
Staphylococcus aureus [17] = experiment: Antimicrobial activity against antibiotic-resistant Staphylococcus aureus BM-2312 assessed as bacterial growth inhibitions by CLSI protocol based microdilution method; format: functional
Staphylococcus aureus [18] = experiment: Antibiofilm activity against Staphylococcus aureus ATCC 25923 assessed as destruction of biofilm formation at 0.5 times MIC after 24 hrs by crystal violet staining based assay relative to control; format: functional, organism-based; method in brief: as §2
Staphylococcus aureus [19] = experiment: Antibiofilm activity against Staphylococcus aureus ATCC 25923 assessed as inhibition of biofilm formation at 0.5 times MIC after 24 hrs by crystal violet staining based assay relative to control; format: functional, organism-based; method in brief: as §2
Enterococcus faecium = experiment: Antimicrobial activity against vancomycin-resistant Enterococcus faecium ATCC 700221 assessed as bacterial growth inhibitions by CLSI protocol based microdilution method; format: functional
Staphylococcus aureus [20] = experiment: Antimicrobial activity against methicillin-resistant Staphylococcus aureus ATCC 33591 assessed as bacterial growth inhibitions by CLSI protocol based microdilution method; format: functional
Staphylococcus aureus [21] = experiment: Antibiofilm activity against Staphylococcus aureus ATCC 25923 assessed as destruction of biofilm formation at 1 times MIC after 24 hrs by crystal violet staining based assay relative to control; format: functional; method in brief: as §2
Staphylococcus aureus [22] = experiment: Antimicrobial activity against methicillin-susceptible Staphylococcus aureus ATCC 25923 assessed as bacterial growth inhibitions by CLSI protocol based microdilution method; format: functional
Enterococcus faecalis [23] = experiment: Antibiofilm activity against Enterococcus faecalis ATCC 29212 assessed as inhibition of biofilm formation at 1 times MIC after 24 hrs by crystal violet staining based assay relative to control; format: functional; method in brief: as §2
Bacillus subtilis = experiment: Antimicrobial activity against Bacillus subtilis ATCC 6623 assessed as bacterial growth inhibitions by CLSI protocol based microdilution method; format: functional
Method in brief: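 Broth microdilution starting at 50 µg/ml with 2-fold serial dilutions; run in triplicate.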

Staphylococcus aureus [24] = experiment: Inhibition of lipid synthesis in Staphylococcus aureus ATCC 29213 at 8 times MIC measured by liquid scintillation counter; format: functional
Method in brief: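 Early-exponential S. aureus ATCC 29213 in CAMHBII exposed to drug at 8x MIC in triplicate tubes. Lipids extracted with chloroform/water. Organic phase dried and counted by liquid scintillation.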

O=C(O)c1ccc(-n2cc(CNc3cc(Cl)c(F)c(Cl)c3)c(-c3ccc(C(F)(F)F)cc3)n2)cc1
selectivity ratio [1]: 33 | MIC (Enterococcus faecalis [2]): 1.56 µg/mL (≈ 2.98 µM) | MIC (Staphylococcus aureus [3]): 0.78 µg/mL (≈ 1.49 µM) | Activity (Staphylococcus aureus [4]): 1 log10CFU/ml | Activity (Enterococcus faecalis [5]): inactive | Activity (Staphylococcus aureus [6]): Active | Activity (Staphylococcus aureus [7]): > 85% | MIC (Staphylococcus aureus [8]): 0.78 µg/mL (≈ 1.49 µM) | Activity (Staphylococcus aureus [9]): 1 log10CFU/ml | Activity (Staphylococcus aureus [10]): 1 log10CFU/ml | MIC [11]: 0.78 µg/mL (≈ 1.49 µM) | Activity (Staphylococcus aureus [12]): Active | Activity (Staphylococcus aureus [13]): 70% | fold change (FC) (Staphylococcus aureus [14]): 2 | fold change (FC) (Staphylococcus aureus [15]): 2 | Activity (Enterococcus faecalis [16]): inactive | MIC (Staphylococcus aureus [17]): 0.78 µg/mL (≈ 1.49 µM) | Activity (Staphylococcus aureus [18]): inactive | Activity (Staphylococcus aureus [19]): inactive | MIC (Enterococcus faecium): 0.78 µg/mL (≈ 1.49 µM) | MIC (Staphylococcus aureus [20]): 0.78 µg/mL (≈ 1.49 µM) | Activity (Staphylococcus aureus [21]): 55% | MIC (Staphylococcus aureus [22]): 0.78 µg/mL (≈ 1.49 µM) | Activity (Enterococcus faecalis [23]): inactive | MIC (Bacillus subtilis): 0.78 µg/mL (≈ 1.49 µM)

C/C=C/C/C=C/CCC(=O)[C@H]1O[C@H]1C(N)=O [CERULENIN]
inhibition (INH) (Staphylococcus aureus [24]): 71.9%
